In ChEMBL document CHEMBL3044834, “Novel protoporphyrinogen oxidase inhibitors: 3H-pyrazolo[3,4-d][1,2,3]triazin-4-one derivatives” (J Agric Food Chem, 2008):

What was measured:
Assay type in all cases: functional
[1] = system: Brassica rapa subsp. oleifera; assay: Herbicidal activity against Brassica rapa subsp. oleifera assessed as inhibition of fresh weed plant weight at 1500 g/ha using pre-emergence treatment protocol
Echinochloa crus-galli [2] = assay: Herbicidal activity against Echinochloa crus-galli (barnyard grass) assessed as inhibition of fresh weed plant weight at 187.5 g/ha using post-emergence treatment protocol
Procedure, shortened: (§1)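 Test compounds made up as emulsions by dissolving in 100 µL N,N-dimethylformamide, then adding a little Tween 20 and water. For post-emergence, weed seedlings at one leaf and one stem were sprayed at the same rates as the pre-emergence test. Fresh weight was recorded 15 days after treatment and expressed as percent inhibition versus controls. All treatments were run in triplicate.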

Amaranthus retroflexus [3] = assay: Herbicidal activity against Amaranthus retroflexus assessed as inhibition of fresh weed plant weight at 187.5 g/ha using post-emergence treatment protocol; procedure, shortened: as §1
[4] = system: Brassica rapa subsp. oleifera; assay: Herbicidal activity against Brassica rapa subsp. oleifera assessed as inhibition of fresh weed plant weight at 45 g/ha using pre-emergence treatment protocol
Amaranthus retroflexus [5] = assay: Herbicidal activity against Amaranthus retroflexus assessed as inhibition of fresh weed plant weight at 1500 g/ha using post-emergence treatment protocol; procedure, shortened: as §1
[6] = system: Brassica rapa subsp. oleifera; assay: Herbicidal activity against Brassica rapa subsp. oleifera assessed as inhibition of fresh weed plant weight at 187.5 g/ha using post-emergence treatment protocol; procedure, shortened: as §1
Amaranthus retroflexus [7] = assay: Herbicidal activity against Amaranthus retroflexus assessed as inhibition of fresh weed plant weight at 750 g/ha using pre-emergence treatment protocol; procedure, shortened: as §1
Echinochloa crus-galli [8] = assay: Herbicidal activity against Echinochloa crus-galli (barnyard grass) assessed as inhibition of fresh weed plant weight at 375 g/ha using post-emergence treatment protocol; procedure, shortened: as §1
Echinochloa crus-galli [9] = assay: Herbicidal activity against Echinochloa crus-galli (barnyard grass) assessed as inhibition of fresh weed plant weight at 1500 g/ha using pre-emergence treatment protocol
Digitaria sanguinalis [10] = assay: Herbicidal activity against Digitaria sanguinalis (hairy crabgrass) assessed as inhibition of fresh weed plant weight at 750 g/ha using pre-emergence treatment protocol
Digitaria sanguinalis [11] = assay: Herbicidal activity against Digitaria sanguinalis (hairy crabgrass) assessed as inhibition of fresh weed plant weight at 1500 g/ha using post-emergence treatment protocol; procedure, shortened: as §1
[12] = system: Brassica rapa subsp. oleifera; assay: Herbicidal activity against Brassica rapa subsp. oleifera assessed as inhibition of fresh weed plant weight at 375 g/ha using pre-emergence treatment protocol
Digitaria sanguinalis [13] = assay: Herbicidal activity against Digitaria sanguinalis (hairy crabgrass) assessed as inhibition of fresh weed plant weight at 750 g/ha using post-emergence treatment protocol; procedure, shortened: as §1
Amaranthus retroflexus [14] = assay: Herbicidal activity against Amaranthus retroflexus assessed as inhibition of fresh weed plant weight at 22.5 g/ha using pre-emergence treatment protocol
Amaranthus retroflexus [15] = assay: Herbicidal activity against Amaranthus retroflexus assessed as inhibition of fresh weed plant weight at 45 g/ha using pre-emergence treatment protocol
Echinochloa crus-galli [16] = assay: Herbicidal activity against Echinochloa crus-galli (barnyard grass) assessed as inhibition of fresh weed plant weight at 45 g/ha using pre-emergence treatment protocol
Amaranthus retroflexus [17] = assay: Herbicidal activity against Amaranthus retroflexus assessed as inhibition of fresh weed plant weight at 750 g/ha using post-emergence treatment protocol; procedure, shortened: as §1
[18] = system: Brassica rapa subsp. oleifera; assay: Herbicidal activity against Brassica rapa subsp. oleifera assessed as inhibition of fresh weed plant weight at 93.75 g/ha using pre-emergence treatment protocol
Echinochloa crus-galli [19] = assay: Herbicidal activity against Echinochloa crus-galli (barnyard grass) assessed as inhibition of fresh weed plant weight at 750 g/ha using post-emergence treatment protocol; procedure, shortened: as §1
Echinochloa crus-galli [20] = assay: Herbicidal activity against Echinochloa crus-galli (barnyard grass) assessed as inhibition of fresh weed plant weight at 375 g/ha using pre-emergence treatment protocol; procedure, shortened: as §1
Digitaria sanguinalis [21] = assay: Herbicidal activity against Digitaria sanguinalis (hairy crabgrass) assessed as inhibition of fresh weed plant weight at 187.5 g/ha using post-emergence treatment protocol; procedure, shortened: as §1
Echinochloa crus-galli [22] = assay: Herbicidal activity against Echinochloa crus-galli (barnyard grass) assessed as inhibition of fresh weed plant weight at 93.75 g/ha using pre-emergence treatment protocol
Echinochloa crus-galli [23] = assay: Herbicidal activity against Echinochloa crus-galli (barnyard grass) assessed as inhibition of fresh weed plant weight at 1500 g/ha using post-emergence treatment protocol; procedure, shortened: as §1
Digitaria sanguinalis [24] = assay: Herbicidal activity against Digitaria sanguinalis (hairy crabgrass) assessed as inhibition of fresh weed plant weight at 93.75 g/ha using pre-emergence treatment protocol
Amaranthus retroflexus [25] = assay: Herbicidal activity against Amaranthus retroflexus assessed as inhibition of fresh weed plant weight at 375 g/ha using post-emergence treatment protocol; procedure, shortened: as §1
Amaranthus retroflexus [26] = assay: Herbicidal activity against Amaranthus retroflexus assessed as inhibition of fresh weed plant weight at 93.75 g/ha using pre-emergence treatment protocol
Digitaria sanguinalis [27] = assay: Herbicidal activity against Digitaria sanguinalis (hairy crabgrass) assessed as inhibition of fresh weed plant weight at 1500 g/ha using pre-emergence treatment protocol
[28] = system: Brassica rapa subsp. oleifera; assay: Herbicidal activity against Brassica rapa subsp. oleifera assessed as inhibition of fresh weed plant weight at 93.75 g/ha using post-emergence treatment protocol; procedure, shortened: as §1
Echinochloa crus-galli [29] = assay: Herbicidal activity against Echinochloa crus-galli (barnyard grass) assessed as inhibition of fresh weed plant weight at 750 g/ha using pre-emergence treatment protocol
Amaranthus retroflexus [30] = assay: Herbicidal activity against Amaranthus retroflexus assessed as inhibition of fresh weed plant weight at 93.75 g/ha using post-emergence treatment protocol; procedure, shortened: as §1
Digitaria sanguinalis [31] = assay: Herbicidal activity against Digitaria sanguinalis (hairy crabgrass) assessed as inhibition of fresh weed plant weight at 375 g/ha using pre-emergence treatment protocol
[32] = system: Brassica rapa subsp. oleifera; assay: Herbicidal activity against Brassica rapa subsp. oleifera assessed as inhibition of fresh weed plant weight at 750 g/ha using post-emergence treatment protocol; procedure, shortened: as §1
Echinochloa crus-galli [33] = assay: Herbicidal activity against Echinochloa crus-galli (barnyard grass) assessed as inhibition of fresh weed plant weight at 22.5 g/ha using pre-emergence treatment protocol; procedure, shortened: as §1
Digitaria sanguinalis [34] = assay: Herbicidal activity against Digitaria sanguinalis (hairy crabgrass) assessed as inhibition of fresh weed plant weight at 45 g/ha using pre-emergence treatment protocol
[35] = system: Brassica rapa subsp. oleifera; assay: Herbicidal activity against Brassica rapa subsp. oleifera assessed as inhibition of fresh weed plant weight at 750 g/ha using pre-emergence treatment protocol
Echinochloa crus-galli [36] = assay: Herbicidal activity against Echinochloa crus-galli (barnyard grass) assessed as inhibition of fresh weed plant weight at 93.75 g/ha using post-emergence treatment protocol; procedure, shortened: as §1
[37] = system: Brassica rapa subsp. oleifera; assay: Herbicidal activity against Brassica rapa subsp. oleifera assessed as inhibition of fresh weed plant weight at 1500 g/ha using post-emergence treatment protocol; procedure, shortened: as §1
Amaranthus retroflexus [38] = assay: Herbicidal activity against Amaranthus retroflexus assessed as inhibition of fresh weed plant weight at 1500 g/ha using pre-emergence treatment protocol
[39] = system: Brassica rapa subsp. oleifera; assay: Herbicidal activity against Brassica rapa subsp. oleifera assessed as inhibition of fresh weed plant weight at 375 g/ha using post-emergence treatment protocol; procedure, shortened: as §1
Digitaria sanguinalis [40] = assay: Herbicidal activity against Digitaria sanguinalis (hairy crabgrass) assessed as inhibition of fresh weed plant weight at 375 g/ha using post-emergence treatment protocol; procedure, shortened: as §1
Digitaria sanguinalis [41] = assay: Herbicidal activity against Digitaria sanguinalis (hairy crabgrass) assessed as inhibition of fresh weed plant weight at 22.5 g/ha using pre-emergence treatment protocol
[42] = system: Brassica rapa subsp. oleifera; assay: Herbicidal activity against Brassica rapa subsp. oleifera assessed as inhibition of fresh weed plant weight at 22.5 g/ha using pre-emergence treatment protocol
[43] = system: Brassica rapa subsp. oleifera; assay: Herbicidal activity against Brassica rapa subsp. oleifera assessed as inhibition of fresh weed plant weight at 187.5 g/ha using pre-emergence treatment protocol
Echinochloa crus-galli [44] = assay: Herbicidal activity against Echinochloa crus-galli (barnyard grass) assessed as inhibition of fresh weed plant weight at 187.5 g/ha using pre-emergence treatment protocol; procedure, shortened: as §1
Amaranthus retroflexus [45] = assay: Herbicidal activity against Amaranthus retroflexus assessed as inhibition of fresh weed plant weight at 187.5 g/ha using pre-emergence treatment protocol
Amaranthus retroflexus [46] = assay: Herbicidal activity against Amaranthus retroflexus assessed as inhibition of fresh weed plant weight at 375 g/ha using pre-emergence treatment protocol
Digitaria sanguinalis [47] = assay: Herbicidal activity against Digitaria sanguinalis (hairy crabgrass) assessed as inhibition of fresh weed plant weight at 93.75 g/ha using post-emergence treatment protocol; procedure, shortened: as §1
Digitaria sanguinalis [48] = assay: Herbicidal activity against Digitaria sanguinalis (hairy crabgrass) assessed as inhibition of fresh weed plant weight at 187.5 g/ha using pre-emergence treatment protocol

C=CCN1C(=O)COc2cc(F)c(-n3nnc4c(cnn4CC=C)c3=O)cc21
inhibition at 1500 g/ha [1]: 100% | inhibition at 187.5 g/ha (Echinochloa crus-galli [2]): 14.2% | inhibition at 187.5 g/ha (Amaranthus retroflexus [3]): 30.6% | inhibition at 45 g/ha [4]: 40.7% | inhibition at 1500 g/ha (Amaranthus retroflexus [5]): 100% | inhibition at 187.5 g/ha [6]: 55.6% | inhibition at 750 g/ha (Amaranthus retroflexus [7]): 100% | inhibition at 375 g/ha (Echinochloa crus-galli [8]): 23.2% | inhibition at 1500 g/ha (Echinochloa crus-galli [9]): 96.5% | inhibition at 750 g/ha (Digitaria sanguinalis [10]): 67.4% | inhibition at 1500 g/ha (Digitaria sanguinalis [11]): 31.2% | inhibition at 375 g/ha [12]: 100% | inhibition at 750 g/ha (Digitaria sanguinalis [13]): 4.2% | inhibition at 22.5 g/ha (Amaranthus retroflexus [14]): 3.4% | inhibition at 45 g/ha (Amaranthus retroflexus [15]): 82.8% | inhibition at 45 g/ha (Echinochloa crus-galli [16]): 7.4% | inhibition at 750 g/ha (Amaranthus retroflexus [17]): 85.1% | inhibition at 93.75 g/ha [18]: 60.4% | inhibition at 750 g/ha (Echinochloa crus-galli [19]): 49.9% | inhibition at 375 g/ha (Echinochloa crus-galli [20]): 47.4% | inhibition at 187.5 g/ha (Digitaria sanguinalis [21]): 0% | inhibition at 93.75 g/ha (Echinochloa crus-galli [22]): 10% | inhibition at 1500 g/ha (Echinochloa crus-galli [23]): 89.3% | inhibition at 93.75 g/ha (Digitaria sanguinalis [24]): 20.4% | inhibition at 375 g/ha (Amaranthus retroflexus [25]): 53.7% | inhibition at 93.75 g/ha (Amaranthus retroflexus [26]): 100% | inhibition at 1500 g/ha (Digitaria sanguinalis [27]): 92.3% | inhibition at 93.75 g/ha [28]: 19.6% | inhibition at 750 g/ha (Echinochloa crus-galli [29]): 89.2% | inhibition at 93.75 g/ha (Amaranthus retroflexus [30]): 19% | inhibition at 375 g/ha (Digitaria sanguinalis [31]): 51% | inhibition at 750 g/ha [32]: 100% | inhibition at 22.5 g/ha (Echinochloa crus-galli [33]): 5.4% | inhibition at 45 g/ha (Digitaria sanguinalis [34]): 17.1% | inhibition at 750 g/ha [35]: 100% | inhibition at 93.75 g/ha (Echinochloa crus-galli [36]): 0.2% | inhibition at 1500 g/ha [37]: 100% | inhibition at 1500 g/ha (Amaranthus retroflexus [38]): 100% | inhibition at 375 g/ha [39]: 95.3% | inhibition at 375 g/ha (Digitaria sanguinalis [40]): 0% | inhibition at 22.5 g/ha (Digitaria sanguinalis [41]): 4.9% | inhibition at 22.5 g/ha [42]: 12.7% | inhibition at 187.5 g/ha [43]: 93.3% | inhibition at 187.5 g/ha (Echinochloa crus-galli [44]): 34.4% | inhibition at 187.5 g/ha (Amaranthus retroflexus [45]): 100% | inhibition at 375 g/ha (Amaranthus retroflexus [46]): 100% | inhibition at 93.75 g/ha (Digitaria sanguinalis [47]): 0% | inhibition at 187.5 g/ha (Digitaria sanguinalis [48]): 26.5%
